Drawing on PubChem BioAssay AID1899 (The Scripps Research Institute Molecular Screening Center, 2009), this text covers inhibition for 89 compounds.

SMILES strings stand for the structures. The whole screen tested about 300,000 compounds, of which about 1,000 (0.33%) were called active.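 Rule for the calls: active = inhibition above the mean of all tested compounds plus 3 SD, set per screening campaign (cut at about 45% in these data); inactive = the rest.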 The list comes from a sample in which actives are over-represented; it also holds similar structures and randomly drawn compounds.

The assay concerns HCV core protein (residues 1-106) dimerization. The experiment in a line: inhibitors of HCV core protein dimerization, primary screen, biochemical, TR-FRET, high-throughput (AID 1899). The conditions noted are these: TR-FRET GST/Flag-core106 dimerization, 1536-well; at 5 µM; stronger effect = higher value. A digest of the protocol:
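System – GST-tagged and Flag-tagged HCV core protein residues 1-106 · Repeats – one well for each compound · Technique – TR-FRET 671 and 617 nm emission · Doses – one concentration, 5 µM, in 0.5% DMSO · Times – 4 h, 22.5 °C incubation · Also added – Eu donor and XL665 acceptor anti-tag antibodies · Measure – percent inhibition of core106 dimerization signal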
For the compound `Cc1ccc(C)c2[nH]c(=O)c(CN(Cc3cccnc3)C(=S)NCc3ccco3)cc12`, the inhibition is 7.88% (inactive). Regarding `COc1ccc(NC(=O)Cn2ncn3c(cc4ccccc43)c2=O)c(OC)c1OC`, the inhibition is 50.6% (active). With `CC(=O)c1ccc(S(=O)(=O)N2CCC3(CC2)OCCO3)cc1` the figure was -8.35% (inactive); with `COc1ccc(NC(=O)c2cc(-c3ccc(C)o3)nc3ccccc23)cc1`, 17.9% (inactive).

Regarding `CCOC(=O)c1c(C)[nH]c(C2=NNC(=NC(C)COC)SC2)c1C` (centres undefined), the inhibition was -2.46% (inactive). Take `Cc1ccc(S(=O)Cc2ccc(C(=O)N3CCN(C4CCCCC4)CC3)o2)cc1` (centres undefined): the inhibition is 2.42% (inactive). For `O=C(CN1CCN(S(=O)(=O)/C=C/c2ccccc2)CC1)Nc1ccc(N2CCOCC2)cc1`, the inhibition is 2.85% (inactive). In the case of `COC(=O)c1ccc2c(=O)n(CCN3CCOCC3)c(SCC(=O)Nc3cccc(OC)c3)nc2c1`, the inhibition is -0.68% (inactive). As for `CNc1nnc(-c2ccco2)s1`, the inhibition is -7.57% (inactive). With `Cc1cc(/C=C2/C(=N)N3C(=NC2=O)SN=C3S(C)(=O)=O)c(C)n1-c1ccccc1` the figure was 18.8% (inactive); with `COc1ccccc1N1CCN(CC(=O)NC(=O)NCc2ccco2)CC1`, -7.99% (inactive); with `O=C(CSc1nnc(-c2ccc([N+](=O)[O-])cc2)o1)Nc1ccccn1`, -13.9% (inactive).

In the case of `CS(=O)(=O)C1=NN2C(=N)/C(=C\c3ccc(OCCOc4ccccc4)cc3)C(=O)N=C2S1`, the inhibition was 18.8% (inactive). To `CSC1=N/C(=C\C=C\c2cccs2)C(=O)S1` belongs 60.2% (active); to `CCn1c(C)c(C)c2cc(C(=O)N3CCN(c4cccc(C)c4C)CC3)ccc21`, 18% (inactive); to `COc1ccc(OC)c(NC(=O)Cc2cccs2)c1`, 14.6% (inactive).

Regarding `CCOC(=O)CSc1nc2ccc(C)cc2n2cnnc12`, the inhibition is -1.27% (inactive). With `CCOc1cc(NC(=S)NCCCOC)c(OCC)cc1NC(=O)c1ccco1`, the inhibition is -1.9% (inactive). For `CC1CCCN(c2ccc(C(=O)NCCc3ccccc3)cn2)C1` (centres undefined), the inhibition is -2.49% (inactive).

Turning to `Cc1ccc(NC(=O)c2csc3c2CCCC3)cc1`, the inhibition is 5.39% (inactive). On to `Cc1cc2c(cc1C)N(C(=O)CN1C(=O)c3ccccc3C1=O)C(C)(C)c1ssc(=S)c1-2`, for which the inhibition was 20.8% (inactive). Consider `COc1ccc(OCC(=O)NN2Cc3ccccc3C2=N)cc1`, for which the inhibition was -6.41% (inactive). Take `CCOC(=O)N1CCN(Cc2nc3ccc([N+](=O)[O-])cc3c(=O)n2-c2cccc(OC)c2)CC1`: the inhibition is 0.84% (inactive). `COc1ccc(N2CCN(C(=O)CSc3nnc4ncccn34)CC2)cc1`: the inhibition was -2.8% (inactive).

As to `CN(c1ccccc1)c1ccc(/C=c2\s/c(=C(/C#N)C(=O)C(C)(C)C)n(Cc3ccco3)c2=O)cc1`, the inhibition was 63.2% (active). Take `O=C(Cc1ccc(S(=O)(=O)N2CCCC2)s1)NC1CCCCCC1`: the inhibition is 48% (active). Regarding `Cc1cc(/C=C2\SC(=O)N(C)C2=O)c(C)n1-c1cccc(C(=O)O)c1`, the inhibition is 8.51% (inactive). In the case of `CCC(c1nnnn1Cc1ccco1)N(Cc1cc2cc(OC)ccc2[nH]c1=O)C1CCCCC1` (centres undefined), the inhibition is 53.5% (active).

`COc1ccc(N2CCN(C(=O)CSc3nc4cc(OC)c(OC)cc4cc3C#N)CC2)cc1`: the inhibition was 53.1% (active). Turning to `COc1ccc2c(CN3CCN(S(=O)(=O)c4cccs4)CC3)cc(=O)oc2c1`, the inhibition is 11.7% (inactive).

On to `Cc1cccc(C(=O)OC(C)C(=O)NC2CCCc3ccccc32)c1O` (centres undefined), for which the inhibition was -6.15% (inactive). Consider `COc1cccc(OCc2cc(/C=N/NC(=O)c3nc(Cl)c(Cl)c(N)c3Cl)ccc2OC)c1`, for which the inhibition is 58.9% (active). With `CCOC(=O)C1CSC(CC(=O)Nc2ccc(OCC)cc2)C(=O)N1` (centres undefined), the inhibition was -5.22% (inactive). To `CN(C(=O)COC(=O)c1cc(-c2ccco2)nc2ccccc12)C1CCS(=O)(=O)C1` (centres undefined) belongs 77.2% (active); to `CC(C)c1ccc(C2C(C(=O)c3ccco3)=C(O)C(=O)N2CC2CCCO2)cc1` (centres undefined), -4.24% (inactive). Take `N#Cc1cccc(NC(=O)CN2CCCCCC2)c1`: the inhibition is -0.12% (inactive).

As to `CC(=O)c1c(Nc2ccccc2)sc(C(=O)c2ccccc2)c1C`, the inhibition is -11.1% (inactive). To `Nc1nc(O)c(CC(=O)O)s1` belongs -10.1% (inactive). Take `COc1ccc(C(=O)c2c3ccc([N+](=O)[O-])cc3[n+]([O-])n2CCCN)cc1`: the inhibition was 1.89% (inactive).

As for `CCC(c1nnnn1Cc1ccccc1)N(Cc1cc2cc(OC)ccc2[nH]c1=O)CC1CCCO1` (centres undefined), the inhibition was 9.57% (inactive).

For `COc1ccc(S(=O)(=O)N2CCN(c3ncnc4c(-c5ccccc5)nsc34)CC2)cc1`, the inhibition was 5.78% (inactive). To `Cc1ccc(C(=O)c2c(NC(=O)c3ccncc3)sc3c2CCCC3)cc1` belongs -2.83% (inactive); to `CCOc1ccc(NC(=O)c2ccc(NC(=O)COC(=O)c3ccc(NC(=O)CC#N)cc3)cc2)cc1`, 62.4% (active). As to `Cc1c(-c2cccc(Cl)c2)nc2ccccc2c1C(=O)OCC(=O)N(C)C1CCS(=O)(=O)C1` (centres undefined), the inhibition was 1.86% (inactive). As to `COc1ccc(/C=N/NC(=O)c2ccc(Cl)cc2)cc1COC(C)=O`, the inhibition was -6.24% (inactive). `Cc1ccc(C(=O)N/C(=C\c2cn(S(=O)(=O)N(C)C)c3ccccc23)C(=O)N2CCCC2)cc1`: the inhibition is 15.1% (inactive). With `COc1ccc(/C=N/NC(=O)c2cc(-c3cccc(C)c3)nc3ccccc23)cc1O`, the inhibition is 4.37% (inactive). Consider `CC(=O)c1ccc(S(=O)(=O)N2CCN(c3nc4c(C)c(C)ccc4cc3C#N)CC2)cc1`, for which the inhibition is 60.9% (active). With `Nc1c(-c2ccc(F)cc2)cnc2ncnn12` the figure was 0.37% (inactive). With `O=C(CCCN1C(=O)/C(=C\c2ccccc2)SC1=S)Nc1ccccc1O` the figure was 1.56% (inactive); with `CSc1nc(-c2ccco2)nn1C(=O)CCc1ccccc1`, -2.5% (inactive). In the case of `COC(=O)c1cc(-c2cccs2)nc2ccccc12`, the inhibition was 3.48% (inactive). Regarding `C=C1CCN([C@@H](Cc2ccccc2)C(=O)N2CCOCC2)S(=O)(=O)c2ccccc21`, the inhibition is 5.65% (inactive). With `COc1cc(OC)c(C(=S)N2CCCC2)cc1OC`, the inhibition is 4.43% (inactive). Consider `CN(C)C=NC(=O)c1cccn1-c1ncc(C(F)(F)F)cc1Cl`, for which the inhibition is -0.36% (inactive).

As for `CC(C)(C)CC(=O)Nc1nnc(SCC(=O)NCc2cccs2)s1`, the inhibition is 10.5% (inactive).

Consider `COC(=O)C1=C(C)NC2=C(C(=O)c3ccccc32)C1c1ccc(-c2ccc(C(=O)O)cc2)o1` (centres undefined), for which the inhibition is 5.77% (inactive). For `O=C1COc2ccc(NC(=O)N3CCN(c4ccc(F)cc4)CC3)cc2N1`, the inhibition was -3.43% (inactive). Consider `CC1(c2nnc(-c3ccncc3)o2)CC(c2cccnc2)=NO1` (centres undefined), for which the inhibition was 1.13% (inactive). With `COc1ccc(S(=O)(=O)N2CCOC23CCN(S(=O)(=O)c2ccc([N+](=O)[O-])cc2)CC3)cc1` the figure was 7.35% (inactive); with `Cc1nn(-c2ccccc2)c2c1C(c1ccc(F)cc1)C(C#N)=C(N)O2` (centres undefined), -4.93% (inactive); with `O=C(NCc1ccccn1)c1ccc2nc(-c3ccco3)c(-c3ccco3)nc2c1`, 77.7% (active). For `Cc1cc(C)c2nc(N3CCCC3)c(C#N)cc2c1`, the inhibition is 51.7% (active). For the compound `CCn1cc(/C=C(\NC(=O)c2cc(OC)c(OC)c(OC)c2)C(=O)N2CCN(C)CC2)c2ccccc21`, the inhibition is -12.2% (inactive). To `Cc1cccc(C)c1NC(=O)CN1C(=O)C(C)Oc2ccccc21` (centres undefined) belongs 5.55% (inactive). With `CSc1ccc(-c2c(C#N)c(N)nc3c2c(C)nn3-c2ccccc2)cc1` the figure was 49.1% (active); with `CC(C)=CCc1c(O)c(CC=C(C)C)c2occ(-c3ccc(O)cc3)c(=O)c2c1O`, -3.16% (inactive); with `N#C/C(=C\c1ccc(-c2cccc([N+](=O)[O-])c2)o1)C(=O)NCCN1CCOCC1`, -14.4% (inactive). In the case of `CCCc1nc2c(c(=O)c3ccccc3n2C)c(=O)n1C1CCCCCC1`, the inhibition is 10.2% (inactive). With `COc1ccc(OC)c(NC(=O)N[C@H](Cc2ccccc2)C(=O)NN)c1` the figure was -4.04% (inactive).

For the compound `CN1C/C(=C/c2cccs2)C(=O)/C(=C\c2cccs2)C1`, the inhibition is 6.47% (inactive). With `CCOC(=O)c1c(C)n(C)c2ccc(OC)c(NC(=O)CN3CCC4(CC3)OCCO4)c12` the figure was -1.2% (inactive). As to `O=C(CCCN1C(=O)/C(=C\c2ccco2)SC1=S)Nc1cccc2ccccc12`, the inhibition is 50.6% (active). With `Nc1ccc2nc3c(=O)[nH]c(=S)[nH]c3nc2c1`, the inhibition is 47.1% (active).

As for `CCC(Cc1ccccc1)NS(=O)(=O)c1ccc2c(c1)NC(=O)CS2` (centres undefined), the inhibition is 6.21% (inactive). With `COc1cccc(/C=C2\Sc3ccc(C(=O)NCC4CCCO4)cc3N(C)C2=O)c1` (centres undefined) the figure was 4.72% (inactive); with `CCOc1ccccc1/C=c1\sc2nc(-c3ccco3)nn2c1=O`, 62.2% (active).

With `C=CCC(Nc1ccccc1)c1cccc(OC)c1OC` (centres undefined), the inhibition is 2.92% (inactive). Consider `O=C(Nc1ccc(S(=O)(=O)Nc2nccs2)cc1)c1cc(-c2ccncc2)nc2ccccc12`, for which the inhibition is 76% (active). With `CCOC(=O)c1cc(C#N)c(N2CCCCC2)nc1-c1ccccc1` the figure was 13.8% (inactive); with `O=c1[nH]c(SCc2ccccc2)nnc1-c1ccccc1`, 4.19% (inactive).

In the case of `C=CCOC(=O)C1=C(C)NC(SCC(=O)OCC)=C(C#N)C1c1ccc(C)cc1` (centres undefined), the inhibition was 59.5% (active). With `O=C1CN(C(=O)COc2c(Cl)cccc2Cl)c2ccccc2N1` the figure was 1.42% (inactive); with `CCCc1nc2c(c(=O)c3ccccc3n2C)c(=O)n1-c1cc(C)cc(C)c1`, 16.2% (inactive); with `CC(=O)c1ccc(S(=O)(=O)NC2CC(=O)N(c3ccc4c(c3)OCCO4)C2)cc1` (centres undefined), 0.9% (inactive). With `O=C(C1CCCN(S(=O)(=O)c2ccccc2)C1)N1CCN(c2ccc(F)cc2)CC1` (centres undefined) the figure was -13.8% (inactive); with `COc1ccc(/C=N\NC(=O)c2sc(N)nc2C)cc1OC`, 1.3% (inactive).

Consider `CCOc1ccccc1NC(=O)Cc1cccs1`, for which the inhibition was 55.5% (active).

With `Cc1nn(CC(=O)Nc2nc3ccccc3s2)c(C)c1[N+](=O)[O-]`, the inhibition was -2.22% (inactive).

In general, inhibition refers to the relative decrease from the control value, in per cent.
